Rows were chosen to be rich in hits. Some 3% of all compounds tested hit in one or more screens of this group.
rRNA inh HTS = reduced GFP signal of wild-type E. coli, primary screen, bacterial rRNA inhibitor project, GFP/RFP fluorescence, OD600, single point. E. coli WT GFP vs humanized-ribosome RFP mutants, 24 h; active compounds read low; DMSO median 0, no signal -100. GFP signal change (wild-type ribosome), % (no concentration beside the values). actives 1.6% (n = 350,000). AID 720706, 2013;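 active = significant combined selectivity score with lowered wild-type GFP, culture density cut under 30%, mutant RFP and density less affected; inactive = any of these conditions unmet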
Cneo AK release = Cryptococcus neoformans cell lysis inducers, primary screen, AK release luminescence, single concentration. C. neoformans lysis, adenylate kinase release luminescence, 4 h; normalised: neutral wells 0, clomiphene wells 100. lysis activity, % at 15 µM. actives 0.2% (n = 360,000). AID 651654, 2012;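 active = mean lysis activity across replicates of at least 80%, whatever share of replicates individually reach that level; inactive = mean lysis activity below 80%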
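Signal: Adenylate kinase release luminescence | Assay system: Log-phase Cryptococcus neoformans yeast cells | Input: Cells at 5 × 10^6 per mL | Buffer or medium: Fresh YPD growth medium | Compound: Single dose | Schedule: Static 4 h at 37 °C with compound, 1 h detection | Controls: Clomiphene | Read-out: Luminescence rise reflecting yeast cell lysis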
Statin myotox sup = suppressors of statin myotoxicity in C2C12 myotubes, primary screen, cell-based, single point, plate reader; AID 602340, 2012; C2C12 myotubes + simvastatin, ATP luminescence, 48 h; scaled: DMSO 0, geranylgeraniol control 100; rescue of ATP level, % at 7.49 µM; actives 0.78% (n = 330,000);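 active = mean ATP rescue above about 67%, or every replicate alone reaching that limit, limit read from the data, passing the limit was not always enough; inconclusive = no clear call, values can overlap the other calls; inactive = mean under the limit and some replicate under it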;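 also: myotubes were challenged with 10 µM simvastatin during compound exposure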
SIRT5 block = SIRT5 desuccinylase inhibitors, primary screen, biochemical, fluorescence imaging, single point, set 5. Purified SirT5, succinyl-peptide AMC, trypsin-coupled fluorescence. actives 1.1% (n = 330,000). inhibition, % at 15 µM. NAD-dependent protein deacylase sirtuin-5, mitochondrial (Homo sapiens), Q9NXA8. AID 652115, 2013; in the data active = inhibition above about 15%; inconclusive = no clear call, values can overlap the other calls
Target sequence (Q9NXA8 whole entry, looked up): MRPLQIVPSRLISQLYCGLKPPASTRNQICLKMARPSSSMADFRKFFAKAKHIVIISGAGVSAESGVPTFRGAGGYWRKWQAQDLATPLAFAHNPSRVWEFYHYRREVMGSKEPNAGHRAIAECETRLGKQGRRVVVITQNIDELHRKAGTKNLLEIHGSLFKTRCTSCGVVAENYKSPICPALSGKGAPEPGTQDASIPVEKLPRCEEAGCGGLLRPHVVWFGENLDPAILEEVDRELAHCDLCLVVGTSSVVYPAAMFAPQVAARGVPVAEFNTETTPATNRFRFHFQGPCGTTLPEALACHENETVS
PGC1a acetyl inh = inhibitors of PGC1a acetylation signal, primary screen, cell-based, U2OS, AlphaScreen, inhibitor mode. AID 651687, 2012. inhibition, % at 15.6 µM. AlphaScreen anti-acetyl-lysine; with virally co-expressed GCN5 acetyltransferase. actives 0.17% (n = 350,000);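 active = every replicate shows inhibition of at least 40%; inconclusive = mean inhibition at least 40% but some replicate below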
S100A4 inh HTS = inhibitors of S100A4-myosin IIA peptide binding, primary screen, biochemical, fluorescence polarization, TAMRA-MyoIIA peptide; Protein S100-A4 (Homo sapiens), P26447; inhibition, % at 10.7 µM; actives 0.14% (n = 360,000); AID 652163, 2013;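 active = mean inhibition of at least 70% across replicates, with every replicate also reaching that level; inconclusive = mean inhibition reaches 70% but some replicates fall short; inactive = mean inhibition below 70%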
Target sequence (P26447 whole entry, looked up): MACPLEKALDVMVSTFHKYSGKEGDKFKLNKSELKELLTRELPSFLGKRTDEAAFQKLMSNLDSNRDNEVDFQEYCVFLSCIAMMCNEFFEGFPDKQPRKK
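assay system = human S100A4 monomer with TAMRA-labelled myosin IIA peptide | also added = labelled myosin peptide probe, 5 nM | incubation = 5 min between mix addition and reading | control set = DMSO and TFP controls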
HepG2 tox = cytotoxicity in HepG2 cells, dose response, cytotoxicity control, cell-based, CellTiter-Glo luminescence, cherry-pick, set 4; shares compounds with rRNA inh HTS; HepG2 viability, ATP luminescence, 72 h; activity change, negative = cytotoxicity, unspecified at 26 µM; 30 tested, under 10 active; AID 743480, 2014;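 active = compounds whose fitted half-maximal signal-loss concentration is at most twice their highest valid dose; inconclusive = flat curve with 30 to 70% signal loss, or poor fit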
AID977621 = growth inhibition of wild-type GFP E. coli, dose response, H69 mutant RFP, cherry-pick | shares compounds with rRNA inh HTS | E. coli wild-type GFP strain growth, fluorescence, 24 h | activity change, negative = inhibition at 50 µM | 1,900 tested, under 10 active | AID 977621, 2014;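 active = Wild-type ribosome reporter drop at least double the humanized mutant ribosome reporter drop, growth loss under a set limit; inconclusive = no clear call, values can overlap the other calls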;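 also: wild-type GFP and H69 mutant RFP strains grown together 50/50 in each well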
AID977628 = E. coli growth inhibition, wild-type GFP versus h24 humanized RFP strain, dose response, h24 mutant RFP vs wild-type GFP, cherry-pick. shares compounds with rRNA inh HTS. E. coli WT GFP strain growth, fluorescence, 24 h. activity change, negative = inhibition at 50 µM. 1,900 tested, under 10 active. AID 977628, 2014;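 active = compound lowering the normal-ribosome reporter at least twice as much as the humanized-ribosome reporter, growth loss under a set limit; inconclusive = no clear call, values can overlap the other calls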;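 also: wild-type GFP and h24 humanized RFP strains co-cultured 1 to 1 per well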
Hits are given with their value; - = inactive; ? = inconclusive; . = not tested or not shown; ! = not active in a repeat.

SMILES	rRNA inh HTS	Cneo AK release	Statin myotox sup	SIRT5 block	PGC1a acetyl inh	S100A4 inh HTS	AID977621	AID977628	others
CC(=O)Nc1nc2n(n1)C(c1ccccc1)C=C(c1ccccc1)N2 (stereo not drawn)	.	-	-	.	-	.	.	.
O=C(Nc1cccc(S(=O)(=O)c2cccc(NC(=O)C3CC3)c2)c1)C1CC1	-23	-	-	-	-	-	?	-
O=C(O)c1cc(-c2cccs2)nn1-c1cccc(Cl)c1	-33.1	-	-	-	-	-	-	?
COc1ccc(CC(=O)NCc2csc(-c3cccs3)n2)cc1OC	-20.5	.	.	-	.	-	-	.
Cc1ccc(C2NC(c3ccc(C)cc3)C(C)C(=O)C2C)cc1 (stereo not drawn)	-27.4	.	.	-	.	-	-	-
COc1ccc(Cl)cc1NC(=O)COC(C)=O	-	.	.	-	.	-	.	.
CCOC(=O)c1[nH]c2ccc(OC)cc2c1NC(=S)N1CCN(C(=O)OCC)CC1	-	.	-	-	-	-	.	.
C[C@H](CO)N1C[C@H](C)[C@H](CN(C)S(=O)(=O)c2cn(C)cn2)Oc2ncc(C3=CCCC3)cc2C1=O	-	-	-	-	-	-	.	.
COC(C(=O)Nc1ccnn1C1CCN(Cc2ccc(Cl)s2)CC1)c1ccccc1 (stereo not drawn)	-22	-	-	-	-	-	-	-
C[C@@H]1CCCCO[C@@H](CN(C)C)[C@H](C)CN([C@@H](C)CO)C(=O)c2cc(NC(=O)Nc3cccc4ccccc34)ccc2O1	-	-	-	-	-	-	-	-
COc1ccc(-c2nc(C#N)c(N3CCCCC3)o2)cc1	-	-	-	-	-	-	.	.
CN1CCN(C(=O)C[C@H]2CC[C@H]3[C@@H](COC[C@@H](O)CN3C(=O)Nc3cc(Cl)cc(Cl)c3)O2)CC1	-	-	-	-	-	-	.	.
Cc1ccsc1C(=O)OCC(=O)N1CCc2ccccc2C1	-22	-	-	-	-	-	-	.
Cc1ccc(N(CC2CO2)S(=O)(=O)c2ccccc2[N+](=O)[O-])cc1 (stereo not drawn)	-	-	-	-	-	-	.	.
Cc1noc(C)c1S(=O)(=O)N(C)C[C@H]1Oc2ccc(NC(=O)Nc3ccc4c(c3)OCO4)cc2CC(=O)N([C@H](C)CO)C[C@H]1C	-	-	-	-	-	-	.	.
C[C@H](CO)N1C[C@H](C)[C@H](CN(C)CC2CC2)OCCCC[C@H](C)Oc2ccc(NC(=O)Nc3cccc4ccccc34)cc2C1=O	-	-	.	.	-	.	.	.
C[C@H]1CCCCO[C@H](CN(C)C)[C@@H](C)CN([C@@H](C)CO)C(=O)c2cc(NC(=O)Nc3cccc4ccccc34)ccc2O1	-	-	-	-	-	-	-	?
O=C(Nc1ccc(F)cc1)N1CCCCN2[C@@H](CO)[C@H](c3ccc(-c4ccncc4)cc3)[C@@H]2C1	-20	-	.	-	-	-	-	.
c1ccc2c(c1)CSc1ccccc1N2	-24	-	.	-	-	-	-	-
COc1ccc(CN2C(=O)CC(Cc3cc(C)cc(C)c3)C2=O)cc1OC (stereo not drawn)	-20	.	.	-	.	-	-	.
CCCCc1ccc(S(=O)(=O)Nc2ccc(C)c(NS(C)(=O)=O)c2)cc1	-35	-	.	-	-	-	-	.
CN1c2ccc(C#Cc3cccnc3)cc2[C@H]2[C@H](CCN2C(=O)c2cccnc2)[C@@H]1CO	-	-	-	-	-	-	.	.
CC(C)OC(=O)C[N+](C)(C)CCN1C(=O)C2C(c3ccccc3)C=CC(c3ccccc3)C2C1=O (stereo not drawn)	-34	.	.	26	-	-	-	-
Cc1nn(-c2ccc(N3CCCCC3)nn2)c(C)c1CCC(=O)Nc1ccc(F)cc1	-28	-	-	-	-	-	-	?
CCOC(=O)C1(CCCc2ccccc2)CCN(C(=O)CCn2cncn2)CC1	-20	.	.	-	-	-	-	-
SMILES	rRNA inh HTS	Cneo AK release	Statin myotox sup	SIRT5 block	PGC1a acetyl inh	S100A4 inh HTS	AID977621	AID977628	others
CCCNC(=O)Nc1ccc2c(c1)C(=O)N(C)C[C@H](OC)[C@@H](C)CN(CCC(F)(F)F)[C@@H](C)CO2	-	.	-	.	-	.	.	.
C[C@H](CO)N1C[C@H](C)[C@@H](CN(C)S(=O)(=O)c2ccccc2)OCCCC[C@H](C)Oc2ccc(NS(C)(=O)=O)cc2C1=O	-	-	-	-	-	-	.	.
O=C(N[C@H]1CC[C@@H](CCNS(=O)(=O)c2ccc(F)cc2)O[C@H]1CO)c1cccc(F)c1	-	-	-	-	-	-	.	.
COc1ccc(NC(=O)N(C)C[C@@H]2OCc3ccccc3-c3ccccc3C(=O)N([C@H](C)CO)C[C@@H]2C)cc1	-	-	-	-	-	-	.	.
COc1ccc(C2CC(c3cccs3)=Nc3ccccc3S2)cc1 (stereo not drawn)	-26	-	?	-	-	-	-	?
CCN(CC)CC(=O)Nc1ccc(-c2ccc(NC(=O)CN(CC)CC)c(OC)c2)cc1OC	-23	.	.	-	-	-	-	.
O=[N+]([O-])c1ccc(-[n+]2nc(-c3ccccc3)nn2-c2ccccc2)cc1	-22	-	-	-	.	-	.	?
C[C@H](CO)N1C[C@H](C)[C@@H](CN(C)Cc2ccncc2)OCc2ccccc2-c2c(n(C)c3ccccc23)C1=O	-22	-	.	-	-	-	-	.
C[C@H]1COCn2nncc2CC[C@H](C)C(=O)N1	-	.	.	.	.	.	.	.
COc1ccc2sc(N3C(=O)CC(Cc4cccc(C)c4)C3=O)nc2c1 (stereo not drawn)	-33	-	-	-	-	-	.	?
CCC[N+]1(CC#CC(O)(c2ccccc2)C2CCCCC2)CCCCC1 (stereo not drawn)	-36	.	.	-	.	-	-	-
CC(OC(=O)CCc1nc2ccccc2c(=O)[nH]1)C(=O)c1ccc(Br)cc1 (stereo not drawn)	-23.5	-	.	-	.	-	.	?
COc1cc(-c2cc3nc(NCCc4ccncc4)ccn3n2)cc(OC)c1OC	-18.5	-	-	-	-	-	.	?

Assay outcomes (PubChem)
